According to ChEMBL document CHEMBL3098044, “Inhibition of carbonic anhydrases from the extremophilic bacteria Sulfurihydrogenibium yellostonense (SspCA) and S. azorense (SazCA) with a new series of sulfonamides incorporating aroylhydrazone-, [1,2,4]triazolo[3,4-b][1,3,4]thiadiazinyl- or 2-(cyanophenylmethylene)-1,3,4-thiadiazol-3(2H)-yl …” (Bioorg Med Chem, 2014):

What was measured:
[1] = Inhibition of Sulfurihydrogenibium yellowstonense YO3AOP1 carbonic anhydrase preincubated for 15 mins by stopped-flow CO2 hydration assay
Outline: (§1)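 Initial rates of CA-catalysed CO2 hydration followed for 10–100 s with phenol red (0.2 mM) read at 557 nm, in 10–20 mM Hepes pH 7.5 with 20 mM Na2SO4 for ionic strength. CO2 1.7–17 mM. Inhibitors in water at 0.01 mM stock, diluted down to 0.01 nM. Enzyme and inhibitor preincubated at room temperature. Uncatalysed rates subtracted. Ki from non-linear least squares and Cheng–Prusoff, mean of at least three determinations.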

[2] = Inhibition of Sulfurihydrogenibium azorense alpha-carbonic anhydrase preincubated for 15 mins by stopped-flow CO2 hydration assay; outline: as §1

CC(=O)C1=NN(c2ccc(S(N)(=O)=O)cc2)C(=C(C#N)C#N)S1
Ki [1]: 89.1 nM
Ki [2]: 116 nM

COc1ccc(C(=O)N/N=C(C)/C(Cl)=N/Nc2ccc(S(N)(=O)=O)cc2)cc1
Ki [1]: 45.2 nM
Ki [2]: 21.2 nM

CC(=N\NC(=O)c1cccs1)/C(Cl)=N/Nc1ccc(S(N)(=O)=O)cc1
Ki [1]: 6.4 nM
Ki [2]: 14.9 nM

CC(=N\NC(=O)c1ccccc1)/C(=N/Nc1ccc(S(N)(=O)=O)cc1)N1CCCCC1
Ki [1]: 21.9 nM
Ki [2]: 13.5 nM

CC(=N\NC(=O)c1ccc(Cl)cc1)/C(=N/Nc1ccc(S(N)(=O)=O)cc1)N1CCCCC1
Ki [1]: 80.6 nM
Ki [2]: 8.1 nM

COc1ccc(C(=O)N/N=C(C)/C(=N/Nc2ccc(S(N)(=O)=O)cc2)N2CCCCC2)cc1
Ki [1]: 62.8 nM
Ki [2]: 4 nM

CC(=N\NC(=O)c1cccs1)/C(=N/Nc1ccc(S(N)(=O)=O)cc1)N1CCCCC1
Ki [1]: 20.5 nM
Ki [2]: 0.77 nM

CC(=N\NC(=O)c1ccccc1)/C(=N/Nc1ccc(S(N)(=O)=O)cc1)S(=O)(=O)c1ccccc1
Ki [1]: 42.9 nM
Ki [2]: 94.5 nM

CC(=N\NC(=O)c1ccc(Cl)cc1)/C(=N/Nc1ccc(S(N)(=O)=O)cc1)S(=O)(=O)c1ccccc1
Ki [1]: 68.3 nM
Ki [2]: 59.1 nM

COc1ccc(C(=O)N/N=C(C)/C(=N/Nc2ccc(S(N)(=O)=O)cc2)S(=O)(=O)c2ccccc2)cc1
Ki [1]: 78.2 nM
Ki [2]: 169 nM

CC(=N\NC(=O)c1cccs1)/C(=N/Nc1ccc(S(N)(=O)=O)cc1)S(=O)(=O)c1ccccc1
Ki [1]: 74.5 nM
Ki [2]: 21.9 nM

Cc1nn2c(C)nnc2s/c1=N/Nc1ccc(S(N)(=O)=O)cc1
Ki [1]: 28.3 nM
Ki [2]: 18.3 nM

Cc1nn2c(-c3ccccc3)nnc2s/c1=N/Nc1ccc(S(N)(=O)=O)cc1
Ki [1]: 47.9 nM
Ki [2]: 9.7 nM

CCOC(=O)/C(C#N)=C1\SC(C(C)=O)=NN1c1ccc(S(N)(=O)=O)cc1
Ki [1]: 38.7 nM
Ki [2]: 193 nM

CC(=O)C1=NN(c2ccc(S(N)(=O)=O)cc2)/C(=C(\C#N)C(=O)c2ccccc2)S1
Ki [1]: 76.8 nM
Ki [2]: 234 nM

CC(=O)C1=NN(c2ccc(S(N)(=O)=O)cc2)/C(=C(\C#N)C(=O)Nc2ccc(S(N)(=O)=O)cc2)S1
Ki [1]: 71 nM
Ki [2]: 101 nM

CC(=N\NC(=O)c1ccccc1)/C(Cl)=N/Nc1ccc(S(N)(=O)=O)cc1
Ki [1]: 6.2 nM
Ki [2]: 24.3 nM

CC(=N\NC(=O)c1ccc(Cl)cc1)/C(Cl)=N/Nc1ccc(S(N)(=O)=O)cc1
Ki [1]: 51.1 nM
Ki [2]: 18.5 nM

CC(=O)Nc1nnc(S(N)(=O)=O)s1 [ACETAZOLAMIDE]
Ki [2]: 0.9 nM
